Results: ChEMBL document CHEMBL5634197, “Structural Evaluations of a Selective Human STINGA230 Agonist and Its Use in Macrophage Immunotherapies” (ACS Med Chem Lett, 2024)
Active and inactive are the calls of the source. The calls are words filed in the database; no cut-off is given here.

Key:
[1] = Agonist activity at N-terminal his/SUMO tagged STING A230 in human THP-1 cells transfected with ISRE reporter assessed as increase in cGAMP-induced ISRE activation incubated for 48 hrs by luminescence based analysis; type: cell-based
THP-1 [2] = experiment: Upregulation of MX1 expression in human THP-1 cells at 50 uM measured after 6 hrs by RT-qPCR analysis; type: functional, cell-based
Summary of the method: (§1)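 THP-1 cells, which carry homozygous STING HAQ, were treated for 6 h with vehicle or the agonist at 50 μM. Cells were then harvested, and MX1 and OAS1 expression was measured by RT-qPCR.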

THP-1 [3] = experiment: Upregulation of OAS1 expression in human THP-1 cells at 50 uM measured after 6 hrs by RT-qPCR analysis; type: functional, cell-based; summary of the method: as §1
Macrophage [4] = experiment: Upregulation of MX1 expression in human Primary macrophage measured after 6 hrs by RT-qPCR analysis; type: functional, cell-based
Summary of the method: (§2)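 CD14+ monocytes from 3 healthy donors with STING G230 alleles were differentiated into macrophages with M-CSF. Cells were transduced with FG12-EF1p-EGFRt-p2A-STINGA230 lentivirus, mock-transduced or left untransduced. Three days after transduction they were stimulated for 6 h with DMSO vehicle or the agonist, and MX1 and IRF7 expression was measured by RT-qPCR.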

Macrophage [5] = experiment: Upregulation of IRF7 expression in human Primary macrophage measured after 6 hrs by RT-qPCR analysis; type: functional, cell-based; summary of the method: as §2
[6] = Upregulation of MX1 expression in human Primary macrophage transduced with lentivirus FG12-EFlp-EGFRt-p2A-STING A230 assessed as fold change measured after 6 hrs by RT-qPCR analysis; type: functional; summary of the method: as §2
[7] = Upregulation of IRF7 expression in human Primary macrophage transduced with lentivirus FG12-EFlp-EGFRt-p2A-STING A230 assessed as fold change measured after 6 hrs by RT-qPCR analysis; type: functional; summary of the method: as §2
PBMC = experiment: Induction of MX1 gene expression in human PBMC cells harbouring STING A230 allele at 50 uM measured after 6 hrs by RT-qPCR analysis; type: functional, cell-based
Summary of the method: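 Primary PBMCs from 15 independent healthy donors were exposed to 50 μM agonist for 6 h. The 2′,3′-cGAMP comparator was given at 1 μg/mL. Cells were then harvested, and MX1 expression was measured by RT-qPCR. Values come from the donor carrying the STINGA230 allele.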

[8] = Homo sapiens, THP-1, 48 h, read-out: EC50

Row | SMILES | EC50 ([1]; thp-1) | also measured
1 | COC(=O)CNC(=O)n1cnc2sc(C)c(C)c2c1=O | Not Active | –
2 | COC(=O)CSc1ncc2c3c(C)c(C)sc3ncn12 | Not Active | –
3 | COCc1sc2ncn3c(SCC(=O)OC)nnc3c2c1C | – | EC50 [1, 8]: 23.2 µM
4 | COC(=O)CSc1nnc2c3c4c(sc3ncn12)CCCC4 | Not Active | –
5 | Cc1sc2ncn3c(Sc4nnn[nH]4)nnc3c2c1C | Not Active | –
6 | CCOC(=O)CSc1nnc2c3c(C)c(C)sc3ncn12 | – | EC50 [1, 8]: 8.8 µM
7 | Cc1sc2ncn3c(SC4CCOC4=O)nnc3c2c1C (configuration not stated) | Not Active | –
8 | COC(=O)CSc1nnc2c3c(C)c(C)sc3ccn12 | Not Active | –
9 | COC(=O)CSc1nnc2c3cc(OC)c(OC)cc3ncn12 | Not Active | –
10 | COC(=O)C[S+]([O-])c1nnc2c3c(C)c(C)sc3ncn12 (configuration not stated) | Not Active | –
11 | COC(=O)CSc1nnc2c3c(C)c(C)sc3nc(C)n12 | Not Active | –
12 | COC(=O)CCc1nnc2c3c(C)c(C)sc3ncn12 | Not Active | –
13 | COC(=O)CSc1nnc2c3ccsc3ncn12 | Not Active | –
14 | Cc1sc2ncn3c(SCC(=O)OC(C)C)nnc3c2c1C | – | EC50 [1, 8]: 13.4 µM
15 | COC(=O)CSc1nnc2c3c4c(sc3ncn12)CCC4 | – | EC50 [1, 8]: 7.3 µM
16 | COC(=O)CSc1nnc2c3c(C)c(C)sc3ncn12 | – | EC50 [1, 8]: 5.71 µM; Activity (THP-1 [2]): Active; Activity (THP-1 [3]): Active; Activity (Macrophage [4]): inactive; Activity (Macrophage [5]): inactive; fold change (FC) [6]: 10; fold change (FC) [7]: 5; Activity (PBMC): Active
17 | COC(=O)CSc1nnc2c3c(C)c(Br)sc3ncn12 | – | EC50 [1, 8]: 11.4 µM
18 | CCc1cc2c(ncn3c(SCC(=O)OC)nnc23)s1 | – | EC50 [1, 8]: 6.9 µM
19 | COC(=O)COc1nnc2c3c(C)c(C)sc3ncn12 | Not Active | –

Further lines, with some results ahead:

Row | EC50 ([1]; thp-1) | SMILES | also measured
20 | Not Active | COC(=O)CSc1nnc2c3c(C)c(C)n(C)c3ncn12 | –
21 | Not Active | COC(=O)CCSc1nnc2c3c(C)c(C)sc3ncn12 | –
22 | Not Active | COC(=O)CSc1nnc2c3c(C)c(C)oc3ncn12 | –
23 | Not Active | COC(=O)Cc1nnc2c3c(C)c(C)sc3ncn12 | –
24 | Not Active | COCc1c(C)sc2ncn3c(SCC(=O)OC)nnc3c12 | –
25 | Not Active | Cc1sc2ncn3c(SCC(=O)OC(C)(C)C)nnc3c2c1C | –
